# Screening data (PubChem)
# A selection: hits, their analogues and other compounds. The true share with any hit is near 2.3%.
# TRPC6 activator: mouse TRPC6 channel activators, primary screen, cell-based, HEK293, membrane potential dye; Short transient receptor potential channel 6 (Mus musculus), Q61143; HEK293-TRPC6 membrane potential dye fluorescence; stronger effect = higher value; B-score at 10 µM; hit rate 0.13% among 310,000;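 active means B-score of the integrated fluorescence ratio above library mean plus 3 SD, and starting fluorescence ratio within library mean plus 5 SD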;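 further: higher score means more depolarization so channel activation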
# Target sequence (Q61143 whole entry, looked up): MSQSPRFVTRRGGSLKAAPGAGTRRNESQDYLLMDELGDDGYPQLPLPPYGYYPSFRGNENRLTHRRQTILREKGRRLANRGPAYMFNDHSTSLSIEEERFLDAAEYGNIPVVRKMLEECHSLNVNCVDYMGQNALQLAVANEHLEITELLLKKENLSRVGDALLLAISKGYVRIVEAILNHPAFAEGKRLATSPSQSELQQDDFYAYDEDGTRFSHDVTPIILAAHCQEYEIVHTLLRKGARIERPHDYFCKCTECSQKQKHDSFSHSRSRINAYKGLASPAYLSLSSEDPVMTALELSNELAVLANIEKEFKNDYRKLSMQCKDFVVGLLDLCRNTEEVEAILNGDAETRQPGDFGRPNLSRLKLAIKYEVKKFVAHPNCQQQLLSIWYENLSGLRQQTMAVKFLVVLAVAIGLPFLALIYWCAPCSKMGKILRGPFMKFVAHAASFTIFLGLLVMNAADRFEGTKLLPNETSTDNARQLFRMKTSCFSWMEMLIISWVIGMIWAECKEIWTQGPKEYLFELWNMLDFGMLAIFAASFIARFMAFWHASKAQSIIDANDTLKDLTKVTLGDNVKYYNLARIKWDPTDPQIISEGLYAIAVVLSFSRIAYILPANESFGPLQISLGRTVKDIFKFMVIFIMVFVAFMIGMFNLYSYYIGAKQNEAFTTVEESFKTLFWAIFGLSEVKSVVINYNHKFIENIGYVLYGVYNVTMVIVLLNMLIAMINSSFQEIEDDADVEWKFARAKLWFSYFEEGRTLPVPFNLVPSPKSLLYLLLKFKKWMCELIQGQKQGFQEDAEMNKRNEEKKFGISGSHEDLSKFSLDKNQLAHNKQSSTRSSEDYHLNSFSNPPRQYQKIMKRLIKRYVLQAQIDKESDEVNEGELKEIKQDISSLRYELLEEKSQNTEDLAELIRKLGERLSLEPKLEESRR
# TRPC4 PAM: positive allosteric modulators of TRPC4, primary screen, cell-based, mouse TRPC4beta, HEK293 mu-opioid, Fluo-4 calcium. DAMGO EC20, Fluo-4 Ca2+ flux; stronger effect = higher value. B-score at 10 µM. hit rate 0.42% among 310,000. AID 2227, 2009;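 active means B-score of calcium response area above 5 SD of library B-scores, with initial fluorescence ratio within 5 SD of library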
# TRPC4 inh: inhibitors of mouse TRPC4 channel, primary screen, Fluo4 calcium, HEK293 TRPC4beta/mu-opioid cells. hit rate 0.39% among 300,000. B-score at 10 µM. AID 2247, 2010. DAMGO-evoked Fluo4 calcium flux; stronger effect = lower value;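 active means B-score over 3 SD under the library average, no early fluorescence shift, positive overall ratio signal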
#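 Assay system: HEK293 cells with stable TRPC4beta plus mu-opioid receptor expression; Probe or stimulus: DAMGO in two steps, submaximal then maximal; Dosing: single-point compound dosing; Measured by: Fluo4 calcium-dye fluorescence, kinetic read; Read-out basis: B score from integrated Fluo4 fluorescence ratio.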
# TRPC4 agonist: activators of mouse TRPC4 channel, primary screen, Fluo4 calcium, HEK293 TRPC4beta/mu-opioid cells. Fluo4 calcium fluorescence; stronger effect = higher value. hit rate 0.49% among 310,000. B-score at 10 µM;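 active means B-score above 5 SD of library B-scores, and initial fluorescence ratio not above library mean plus 5 SD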;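 further: positive B-score marks a calcium rise read as TRPC4 activation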
#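 Assay system: HEK293 stable line with TRPC4beta plus mu-opioid receptor; schedule: 45 min room-temperature Fluo4 loading, 110 s read; technique: kinetic Fluo4 calcium fluorescence; evaluation: integrated baseline-normalised fluorescence ratio, converted to per-well B score; controls: buffer (low) and maximal DAMGO (high)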
# TRPC6 inhibitor: mouse TRPC6 channel inhibitors, primary screen, cell-based, HEK293, membrane potential dye. ACh-evoked depolarization; stronger effect = lower value. Short transient receptor potential channel 6 (Mus musculus), Q61143. hit rate 1.1% among 310,000. AID 2553, 2010. B-score at 10 µM;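 active means B-score under library mean minus 3 SD, initial fluorescence not abnormally high, positive integrated signal ratio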;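 further: B-score derived from integrated fluorescence ratio over the kinetic read; more negative B-score means stronger inhibition of depolarization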
# TRPC4 sel inh 2: second selectivity test of TRPC6 inhibitors: effect on mouse TRPC4. shares compounds with TRPC6 inhibitor. HEK293 TRPC4/MOR, membrane potential dye fluorescence; channel activated by saturating DAMGO dose. inhibition, % at 10 µM. hit rate 42% among 920;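 active means compounds whose fluorescence signal differed from control wells by over 3 SD, either direction, in both duplicate plates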
# TRPC4 spec: mouse TRPC4 modulation by TRPC6 hits, confirmation, selectivity assay for TRPC6 inhibitor project, cell-based, HEK293 TRPC4/mu-opioid, membrane potential dye; hit rate 61% among 920; membrane potential fluorescence; activity change, negative = inhibition, % at 10 µM; shares compounds with TRPC6 inhibitor;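 active means rise or fall in signal beyond 3 SD of buffer-only wells in both replicate plates, either sign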;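 further: integrated kinetic ratio of fluorescence range over baseline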
# HEK293 MPD ctr 2-1: nonspecific membrane potential effects, parental HEK293, confirmation, counter-screen for TRPC6 inhibitor project, cell-based, second counter screen; shares compounds with TRPC6 inhibitor; parental HEK293 membrane potential dye fluorescence; maximal acetylcholine challenge after compound addition; signal change vs control, % at 10 µM; hit rate 31% among 920; AID 2779, 2010;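 active means membrane potential signal moving either way by over 3 SD of the maximum-effect control, in both duplicate plates, meaning non-specific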
# HEK293 MPD ctr-1: membrane potential modulation in parental HEK293, confirmation, counter-screen for TRPC6 inhibitor project, cell-based | shares compounds with TRPC6 inhibitor | parental HEK293 membrane potential dye fluorescence | membrane potential signal change, % at 10 µM | hit rate 60% among 920 | AID 2780, 2010;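 active means membrane potential signal shifting up or down by more than 3 SD of buffer-only wells, on both duplicate plates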
# HEK293 MPD ctr-2: parental HEK293 membrane potential modulation, confirmation, counter-screen for TRPC6 modulator project, cell-based; shares compounds with TRPC6 inhibitor; AID 488924, 2010; membrane potential signal change, % at 10 µM; membrane potential dye fluorescence; hit rate 51% among 2,400;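 active means membrane potential signal moves up or down beyond 5 SD from buffer-only wells, on both duplicate plates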
# HEK293 MPD ctr 2-2: second check of TRPC6 modulator effects in parental HEK293 cells; shares compounds with TRPC6 inhibitor; membrane potential dye fluorescence; after compound, maximal acetylcholine stimulation; inhibition, % at 10 µM; hit rate 14% among 2,400;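 active means membrane potential signal drops by more than 5 SD from the mean control signal, in both duplicate plates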
# TRPC4/MOR mod: TRPC4 modulation by TRPC6 hit compounds, confirmation, selectivity assay for TRPC6 modulator project, cell-based, HEK293 TRPC4/mu-opioid, membrane potential dye, mouse. hit rate 69% among 2,400. shares compounds with TRPC6 inhibitor. percent change from control (negative = decrease, positive = increase), % at 10 µM. AID 488927, 2010. membrane potential fluorescence;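 active means membrane potential signal moved up or down beyond 5 SD of buffer control wells, in both duplicate plates, actives on both sides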
# TRPC4 ctr inh 2: second selectivity test of TRPC6 modulators against mouse TRPC4. shares compounds with TRPC6 inhibitor. HEK293 TRPC4/mu-opioid, membrane potential dye fluorescence; stimulated with maximal-effect DAMGO. inhibition, % at 10 µM. hit rate 55% among 2,400;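 active means drop in membrane potential signal beyond 5 SD of the control wells in both duplicate plates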;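 further: TRPC4 counter screen for TRPC6 hits run under conditions tuned for TRPC6 not TRPC4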
# TRPC6 inh conf: mouse TRPC6 channel inhibitors, confirmation, HEK293 cells, membrane potential dye, duplicate | shares compounds with TRPC6 inhibitor | hit rate 43% among 3,300 | inhibition, % at 10 µM | AID 488960, 2010 | ACh-evoked depolarization;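 active means fluorescence ratio falls more than 5 SD below the full-stimulation control mean, in both duplicate runs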;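 further: integrated fluorescence ratio of peak minus minimum over baseline after agonist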
# TRPC6 act conf: mouse TRPC6 channel activators, confirmation, HEK293 cells, membrane potential dye, duplicate. shares compounds with TRPC6 inhibitor. HEK293-TRPC6 membrane potential dye fluorescence, FDSS. activation, % at 10 µM. hit rate 11% among 2,800. AID 488961, 2010;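 active means ratio signal rise beyond 5 SD above unstimulated control wells' mean, seen in both duplicate runs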
# Numbers stand for hits; n = inactive; x = not tested or not shown; + = active, no number.
SMILES,TRPC6 activator,TRPC4 PAM,TRPC4 inh,TRPC4 agonist,TRPC6 inhibitor,HEK293 MPD ctr-2,HEK293 MPD ctr 2-2,TRPC4/MOR mod,TRPC4 ctr inh 2,TRPC6 inh conf,TRPC6 act conf,others
OCCNc1c2c(nc3ccccc13)CCCC2,n,n,n,n,-6.65,x,x,x,x,n,n,TRPC4 sel inh 2=n;TRPC4 spec=-23.2%;HEK293 MPD ctr 2-1=n;HEK293 MPD ctr-1=-362.5%
CCOC(=O)C1=C(C)OC(N)=C(C#N)C12C(=O)N(C)c1ccccc12 (stereo not drawn),n,n,n,n,n,x,x,x,x,x,x,
CC[N+]12CCC(CC1)C(C(O)(c1ccccc1)c1ccccc1)C2 (stereo not drawn),n,n,n,n,-6.02,n,n,n,n,81.5%,n,
Cc1[nH]n(-c2ccccc2)c(=O)c1C(c1ccc([N+](=O)[O-])cc1)c1c(C)[nH]n(-c2ccccc2)c1=O,n,n,n,n,-5.9,n,n,n,37.5%,42.5%,n,
C/C=C1/CC(C)C(C)(O)C(=O)OCC2CCN3CCC(OC1=O)C23 (stereo not drawn),n,n,n,n,-6.21,n,81.0%,18.5%,n,78.5%,n,
OCC[n+]1c2ccccc2nc2ccc(N3CCOCC3)cc21,n,n,n,n,-10,-273.5%,104.0%,-47.0%,72.0%,82.0%,n,
C[C@]12CC3CC(N)(C1)C[C@@](C)(C3)C2,n,n,n,n,n,x,x,x,x,x,x,
Cc1nc2c(C(=O)N3CCC4(CC3)OCCO4)cnn2c(C)c1Cc1cccc(Cl)c1,n,n,n,n,-5.23,n,n,n,n,45.0%,x,
C[N+](C)(C)CC#CCN1CCCC1=O,n,n,n,86,-5.94,103.0%,60.5%,45.0%,n,78.5%,x,
CCOC(=O)CC(NC(=O)C(Cc1ccc(N(CCCl)CCCl)cc1)NC(C)=O)C(=O)OCC (stereo not drawn),n,n,n,n,n,x,x,x,x,x,x,
O=C(/C=C/c1c[nH]c2ccccc12)c1c(O)n(CCc2ccccc2)c(=O)[nH]c1=O,144,n,n,n,n,+,n,391.5%,n,n,390.0%,
Cc1cccc(CN2CCCC(C(=O)c3ccc(C(F)(F)F)cc3)C2)n1 (stereo not drawn),n,n,n,n,n,x,x,x,x,x,x,
CN1CCc2nc(N)c(C#N)c(-c3ccccc3)c2C1,n,n,n,n,n,x,x,x,x,x,x,
O=P1(NCCCn2cc[n+](Cc3nc4ccccc4[nH]3)c2)C=C(c2ccccc2)OC(c2ccccc2)=C1,n,n,n,n,n,x,x,x,x,x,x,
COc1cc2c(cc1OC)-c1c(OC)c(OC)cc3c1[C@H](C2)[N+](C)(C)CC3,n,n,n,n,-8.59,-404.5%,63.0%,-69.0%,63.5%,59.5%,n,
CN[C@@H](C)[C@@H](O)c1ccccc1,n,n,n,n,n,x,x,x,x,x,x,
COc1cc2c(cc1O)CC1c3c(cc(O)c(OC)c3-2)CCN1C (stereo not drawn),n,n,n,n,n,x,x,x,x,x,x,
CN1CCCC(C(O)(c2ccccc2)c2ccccc2)C1 (stereo not drawn),n,n,n,n,n,x,x,x,x,x,x,
c1ccc(CNc2c3c(nc4ccccc24)CCC3)cc1,n,n,n,n,-5.8,n,n,n,52.5%,n,n,
CCOc1cccc(=NC2CCCCC2)c2c(C)n(C)c(C)c12,n,n,n,n,-7.5,x,x,x,x,n,n,TRPC4 sel inh 2=50.5%;TRPC4 spec=6.9%;HEK293 MPD ctr 2-1=-69.0%;HEK293 MPD ctr-1=n
Cc1ccc2cc(CNCCc3ccccc3C)c(=O)[nH]c2c1,n,n,n,n,-5.12,n,n,n,77.5%,45.5%,n,
Cc1cc(C)[n+](CCCC[n+]2c(C)cc(C)cc2C)c(C)c1,n,n,n,n,-8.89,-437.5%,98.5%,-70.5%,59.0%,66.0%,n,
Cc1cc(C)nc(N2Cc3ccccc3C2=N)n1,n,n,n,n,n,x,x,x,x,x,x,
O=c1oc2ccccc2c(O)c1C(c1ccc([N+](=O)[O-])cc1)c1c(O)c2ccccc2oc1=O,n,n,n,n,-7.29,x,x,x,x,n,n,TRPC4 sel inh 2=n;TRPC4 spec=n;HEK293 MPD ctr 2-1=n;HEK293 MPD ctr-1=-272.5%
CN(C)CCCN=Cc1c(O)n(CCc2ccccc2)c(=O)[nH]c1=O,n,n,n,n,n,x,x,x,x,x,x,
SMILES,TRPC6 activator,TRPC4 PAM,TRPC4 inh,TRPC4 agonist,TRPC6 inhibitor,HEK293 MPD ctr-2,HEK293 MPD ctr 2-2,TRPC4/MOR mod,TRPC4 ctr inh 2,TRPC6 inh conf,TRPC6 act conf,others
CCc1nc2ccccc2c(=O)n1-c1ccccc1OC,n,n,n,n,n,x,x,x,x,x,x,
O=C(CCN1CCCCC1)Nc1ccc(Cl)cc1C(=O)c1ccccc1,n,n,n,n,n,x,x,x,x,x,x,
Cc1ccccc1-[n+]1c(-c2ccccc2)cc(-c2ccccc2)cc1-c1ccccc1,n,n,n,n,-10,x,x,x,x,99.6%,n,TRPC4 sel inh 2=60.5%;TRPC4 spec=20.1%;HEK293 MPD ctr 2-1=n;HEK293 MPD ctr-1=7.1%
Cc1cccc(CNCCc2c[nH]c3ccccc23)c1,n,n,n,n,n,x,x,x,x,x,x,
Cc1cc(Cl)ccc1C(=O)C1CCCN(C2CCSCC2)C1 (stereo not drawn),n,n,n,n,-5.76,174.0%,n,31.5%,n,n,x,
COc1ccccc1CNCCc1ccc(F)cc1,n,n,n,n,n,x,x,x,x,x,x,
